What was measured:
[1] = tested on: A549, MCF-7, MDA-MB-231, MDA-MB-468 cells; assay: MTT assay, statements across the cancer cell line panel; format: cell-based; conditions: 72 h
Procedure, shortened: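 Cells in DMEM with nonessential amino acids and 10% FBS (37 °C, 5% CO2) attached overnight, then took test compound at a range of concentrations up to 100 μM for 72 h. MTT (0.5 mg/mL in complete medium) was added for 3 h at 37 °C, formazan dissolved in DMSO, A570 read. Growth = 100×(At−A0)/(Ac−A0), with time-0 and medium-treated controls.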

[2] = tested on: CREB-mediated gene transcription; assay: CREB Renilla luciferase; format: cell-based; conditions: HEK 293T cells
Nurr1/NR4A2 mRNA = assay: qRT-PCR of endogenous CREB target gene in HEK 293T cells; format: cell-based; conditions: forskolin 10 μM
cancer and normal cells = conditions: same assay conditions; cited from earlier work

Cl.O=C(NCCCOc1cc2ccccc2cc1C(=O)Nc1ccc(Cl)cc1O)c1cc2ccccc2cc1OCCCN1CCOCC1 [Compound 3e, N-(4-Chloro-2-hydroxyphenyl)-3-(3-(3-(3-morpholinopropoxy)-2-naphthamido)propoxy)-2-naphthamide Hydrochloride]
growth inhibition activity in the other three cancer cell lines ([1]; A549, MCF-7, MDA-MB-231, MTT): no activity

Cl.NCCCOc1cc2ccccc2cc1C(=O)NCCCOc1cc2ccccc2cc1C(=O)Nc1ccc(Cl)cc1 [Compound 3b, 3-(3-Aminopropoxy)-N-(3-((3-((4-chlorophenyl)carbamoyl)naphthalen-2-yl)oxy)propyl)-2-naphthamide Hydrochloride]
decrease of CREB inhibition activity in comparison to 3a [2]: about 2 fold

O=C(NCCCOc1cc2ccccc2cc1C(=O)Nc1ccc(Cl)cc1O)c1cc2ccccc2cc1OCCCO [Compound 3g, N-(4-Chloro-2-hydroxyphenyl)-3-(3-(3-(3-hydroxypropoxy)-2-naphthamido)propoxy)-2-naphthamide]
GI50 ([1]; read-out: GI50 values, range over all four cancer cell lines): 10.2 to 82.7 µM

C=C[C@@]1(C)CC(=O)[C@]2(O)[C@@]3(C)[C@@H](O)CCC(C)(C)[C@@H]3[C@H](O)[C@H](OC(C)=O)[C@@]2(C)O1 [forskolin]
stimulation of Nurr1/NR4A2 level (Nurr1/NR4A2 mRNA): ~31 fold

COc1cccc2c1C(=O)c1c(O)c3c(c(O)c1C2=O)C[C@@](O)(C(=O)CO)C[C@@H]3O[C@H]1C[C@H](N)[C@H](O)[C@H](C)O1 [doxorubicin]
differential toxicity between cancer and normal cells (cancer and normal cells): did not show differential toxicity
